Measurements as given in ChEMBL document CHEMBL3868591, “Melokhanines A-J, Bioactive Monoterpenoid Indole Alkaloids with Diverse Skeletons from Melodinus khasianus” (J Nat Prod, 2016).
Values after ≈ are worked out from the molar mass of the structure shown.

Assays:
Escherichia coli = experiment: Antibacterial activity against Escherichia coli ATCC 11775 after 24 hrs by broth microdilution method; assay type: functional
Method in brief: (§1)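 MIC determined by broth microdilution, three independent replicates. Strains used were P. aeruginosa ATCC 27853, E. faecalis ATCC 10541, E. coli ATCC 11775, S. aureus […] and K. pneumoniae ATCC 13883. Cefotaxime served as positive control.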

Pseudomonas aeruginosa = experiment: Antibacterial activity against Pseudomonas aeruginosa ATCC 27853 after 24 hrs by broth microdilution method; assay type: functional; method in brief: as §1
Staphylococcus aureus = experiment: Antibacterial activity against Staphylococcus aureus […] after 24 hrs by broth microdilution method; assay type: functional; method in brief: as §1
Klebsiella pneumoniae = experiment: Antibacterial activity against Klebsiella pneumoniae ATCC 13883 after 24 hrs by broth microdilution method; assay type: functional; method in brief: as §1
Enterococcus faecalis = experiment: Antibacterial activity against Enterococcus faecalis ATCC 10541 after 24 hrs by broth microdilution method; assay type: functional; method in brief: as §1
Microsporum canis = experiment: Antifungal activity against Microsporum canis CBS 113480 after 48 hrs by broth microdilution method; assay type: functional; conditions: CBS 113480, 48 h
Method in brief: (§2)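 Dermatophyte MICs obtained by broth microdilution in three independent replicates, with griseofulvin as positive control.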

[1] = Antifungal activity against Microsporum ferrugineum CBS 457.80 after 48 hrs by broth microdilution method; assay type: functional; method in brief: as §2
[2] = Antifungal activity against Trichophyton mentagrophytes ATCC 4439 after 48 hrs by broth microdilution method; assay type: functional; method in brief: as §2
Nannizzia gypsea = experiment: Antifungal activity against Microsporum gypseum CBS 118893 after 48 hrs by broth microdilution method; assay type: functional; conditions: CBS 118893, 48 h; method in brief: as §2
[3] = Antifungal activity against Trichophyton terrestre after 48 hrs by broth microdilution method; assay type: functional; method in brief: as §2
[4] = Antifungal activity against Epidermophyton floccosum CBS 566.94 after 48 hrs by broth microdilution method; assay type: functional; method in brief: as §2
[5] = Antifungal activity against Trichophyton ajelloi E1501 after 48 hrs by broth microdilution method; assay type: functional; conditions: Arthroderma uncinatum; method in brief: as §2
[6] = Cytotoxicity against human A549 cells after 48 hrs by MTT assay; assay type: functional, cell-based; conditions: A549, 48 h
Method in brief: (§3)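 MTT read-out. Each cell line was exposed in triplicate to a range of concentrations for 48 h, with cisplatin as positive control.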

[7] = Cytotoxicity against human SW480 cells after 48 hrs by MTT assay; assay type: functional, cell-based; conditions: SW480, 48 h; method in brief: as §3
[8] = Cytotoxicity against human HL60 cells after 48 hrs by MTT assay; assay type: functional, cell-based; conditions: HL-60, 48 h; method in brief: as §3
[9] = Cytotoxicity against human MCF7 cells after 48 hrs by MTT assay; assay type: functional, cell-based; conditions: MCF7, 48 h; method in brief: as §3
[10] = Cytotoxicity against human SMMC7721 cells after 48 hrs by MTT assay; assay type: functional, cell-based; conditions: SMMC-7721, 48 h; method in brief: as §3
[11] = DSM 30083 = JCM 1649 = ATCC 11775, 24 h

Molecule | MIC (Escherichia coli; [11]) [µM] | MIC (Pseudomonas aeruginosa; ATCC 27853, 24 h) [µM] | MIC (Staphylococcus aureus) [µM] | MIC (Klebsiella pneumoniae; ATCC 13883, 24 h) [µM] | MIC (Enterococcus faecalis; ATCC 10541, 24 h) [µM] | IC50 [6] [µM] | IC50 [7] [µM] | IC50 [8] [µM] | IC50 [9] [µM] | IC50 [10] [µM] | further results
COC1=CC(=O)C[C@@H](C)[C@]12Oc1c(Cl)c(OC)cc(OC)c1C2=O [GRISEOFULVIN] |  |  |  |  |  |  |  |  |  |  | MIC (Microsporum canis): 18 µM (≈ 6.35 µg/mL); MIC [1]: 35 µM (≈ 12.3 µg/mL); MIC [2]: 18 µM (≈ 6.35 µg/mL); MIC (Nannizzia gypsea): 9 µM (≈ 3.17 µg/mL); MIC [3]: 35 µM (≈ 12.3 µg/mL); MIC [4]: 9 µM (≈ 3.17 µg/mL); MIC [5]: 71 µM (≈ 25 µg/mL)
CO/N=C(\C(=O)N[C@@H]1C(=O)N2C(C(=O)O)=C(COC(C)=O)CS[C@H]12)c1csc(N)n1 [CEFOTAXIME] | 1.7 (≈ 0.774 µg/mL) | 0.4 (≈ 0.182 µg/mL) | 0.4 (≈ 0.182 µg/mL) | 1.7 (≈ 0.774 µg/mL) | 0.4 (≈ 0.182 µg/mL) |  |  |  |  |  | 
CC[C@@]12CCCN3CC[C@@]4(O)c5ccccc5N(C(=O)CC1)[C@]324 | > 150 | 2 (≈ 0.625 µg/mL) | > 150 | > 150 | > 150 |  |  |  |  |  | 
CC[C@@]12CCCN3CC[C@@H](c4ccccc4NC(=O)CC1)[C@]32O | > 150 | 5 (≈ 1.57 µg/mL) | > 150 | > 150 | 39 (≈ 12.3 µg/mL) | > 40 | > 40 | > 40 | > 40 | > 40 | 
CC[C@]12C=CN3c4ccccc4C(=O)[C@]34CCN(CCC1)[C@H]24 | > 150 | 2 (≈ 0.589 µg/mL) | > 150 | > 150 | 42 (≈ 12.4 µg/mL) | > 40 | > 40 | > 40 | > 40 | > 40 | 
CC[C@]12CCCn3c(C=O)cc(c31)-c1ccccc1NC(=O)CC2 [RHAZINAL] | > 150 | 2 (≈ 0.645 µg/mL) | > 150 | 77 (≈ 24.8 µg/mL) | 19 (≈ 6.13 µg/mL) |  |  |  |  |  | 
CC[C@@]12CCCN3CC[C@]4(C(=O)c5ccccc5N4[C@@H](O)[C@H]1O)[C@H]32 | 150 (≈ 49.3 µg/mL) | 19 (≈ 6.24 µg/mL) | > 150 | 150 (≈ 49.3 µg/mL) | 75 (≈ 24.6 µg/mL) | > 40 | > 40 | > 40 | > 40 | > 40 | 
C/C=C1/CN2CCc3c([nH]c4ccccc34)[C@@H]2C[C@@H]1[C@H](CO)C(=O)OC | > 150 | 2 (≈ 0.709 µg/mL) | > 150 | > 150 | 18 (≈ 6.38 µg/mL) |  |  |  |  |  | 
RAUWOLFIA SERPENTINA |  |  | > 150 |  |  |  |  |  |  |  | MIC (Escherichia coli; DSM 30083 = JCM 1649 = ATCC 11775): 142 µM; MIC (Pseudomonas aeruginosa): 4 µM; MIC (Klebsiella pneumoniae): > 150 µM; MIC (Enterococcus faecalis): 71 µM
CC[C@@H]1CN2CC[C@]34c5ccccc5-n5c3c(cc(C(=O)O)c5=O)[C@H]1C[C@H]24 [MELODININE C] | > 150 | 4 (≈ 1.45 µg/mL) | > 150 | 69 (≈ 25 µg/mL) | > 150 |  |  |  |  |  | 
CCO[C@@H]1C[C@@]2(CC)CCCN3CC[C@]4(C(=O)c5ccccc5N14)[C@H]32 | 147 (≈ 50 µg/mL) | 4 (≈ 1.36 µg/mL) | > 150 | > 150 | 147 (≈ 50 µg/mL) | > 40 | > 40 | > 40 | > 40 | > 40 | 
CC[C@]12CCCN(CC[C@]3(O)C(=O)Nc4ccccc43)[C@H]1OCC2 | 19 (≈ 6.28 µg/mL) | 19 (≈ 6.28 µg/mL) | 75 (≈ 24.8 µg/mL) | 150 (≈ 49.6 µg/mL) | 75 (≈ 24.8 µg/mL) | > 40 | > 40 | > 40 | > 40 | > 40 | MIC (Microsporum canis): 38 µM (≈ 12.6 µg/mL); MIC [1]: 75 µM (≈ 24.8 µg/mL); MIC [2]: 150 µM (≈ 49.6 µg/mL); MIC (Nannizzia gypsea): 150 µM (≈ 49.6 µg/mL); MIC [3]: > 150 µM; MIC [4]: 150 µM (≈ 49.6 µg/mL); MIC [5]: 150 µM (≈ 49.6 µg/mL)

Second part, led by results:

MIC (Escherichia coli; [11]) [µM] | MIC (Pseudomonas aeruginosa; ATCC 27853, 24 h) [µM] | MIC (Staphylococcus aureus) [µM] | MIC (Klebsiella pneumoniae; ATCC 13883, 24 h) [µM] | MIC (Enterococcus faecalis; ATCC 10541, 24 h) [µM] | Molecule | IC50 [6] [µM] | IC50 [7] [µM] | IC50 [8] [µM] | IC50 [9] [µM] | IC50 [10] [µM] | further results
66 (≈ 24.7 µg/mL) | 2 (≈ 0.749 µg/mL) | > 150 | 133 (≈ 49.8 µg/mL) | 66 (≈ 24.7 µg/mL) | CCC1=CN2CC[C@]34c5ccccc5-n5c3c(cc(C(=O)OC)c5=O)[C@H]1C[C@H]24 |  |  |  |  |  | 
85 (≈ 25 µg/mL) | 5 (≈ 1.47 µg/mL) | > 150 | > 150 | 2 (≈ 0.589 µg/mL) | CC[C@@]12CCCN3CCc4c(n(c5ccccc45)C(=O)C1)[C@H]32 |  |  |  |  |  | 
150 (≈ 49 µg/mL) | 5 (≈ 1.63 µg/mL) | > 150 | > 150 | 5 (≈ 1.63 µg/mL) | CC[C@@]12CCCN3CC[C@]4(C(=O)c5ccccc5N4[C@H](OC)C1)[C@H]32 | > 40 | > 40 | > 40 | > 40 | > 40 | 
> 150 | 2 (≈ 0.621 µg/mL) | > 150 | > 150 | 5 (≈ 1.55 µg/mL) | CC[C@@]12CCCN3CC[C@]4(C(=O)c5ccccc5N4C(=O)C1)[C@H]32 | > 40 | > 40 | > 40 | > 40 | > 40 | 
71 (≈ 25 µg/mL) | 4 (≈ 1.41 µg/mL) | > 150 | > 150 | 71 (≈ 25 µg/mL) | CO[C@H]1CCN2CCc3c([nH]c4ccccc34)[C@@]3(C(=O)O)CCC=C1[C@H]23 | > 40 | > 40 | > 40 | > 40 | > 40 | 
> 150 | 2 (≈ 0.723 µg/mL) | > 150 | 69 (≈ 24.9 µg/mL) | > 150 | CC[C@@H]1CN2CC[C@]34c5ccccc5-n5c3c(cc(C(N)=O)c5=O)[C@H]1C[C@H]24 [LEUCONICINE A] |  |  |  |  |  | 
75 (≈ 24.5 µg/mL) | 19 (≈ 6.2 µg/mL) | > 150 | > 150 | 150 (≈ 49 µg/mL) | CC[C@@]12CCCN3CC[C@]4(C(=O)c5ccccc5N4[C@@H](OC)C1)[C@H]32 | > 40 | > 40 | > 40 | > 40 | > 40 | 
> 150 | 22 (≈ 6.12 µg/mL) | > 150 | > 150 | 22 (≈ 6.12 µg/mL) | CC[C@]12C=Cn3c4c(c5ccccc53)CCN(CCC1)[C@@H]42 |  |  |  |  |  | 
> 150 | 5 (≈ 1.63 µg/mL) | > 150 | > 150 | 2 (≈ 0.653 µg/mL) | CC[C@@]12CCCN3C(=O)C=C(c4ccccc4NC(=O)CC1)[C@]32O |  |  |  |  |  | 
76 (≈ 24.8 µg/mL) | 19 (≈ 6.2 µg/mL) | 19 (≈ 6.2 µg/mL) | > 150 | 19 (≈ 6.2 µg/mL) | CC[C@@]12CCCN3C(=O)C[C@H]4c5cc(O)ccc5N(C(=O)CC1)C432 (some centres undefined) |  |  |  |  |  | 
73 (≈ 25 µg/mL) | 18 (≈ 6.16 µg/mL) | > 150 | > 150 | 73 (≈ 25 µg/mL) | CC[C@@]12CCCN3CC[C@]4(C(=O)c5ccccc5N4[C@@H](OC)[C@H]1O)[C@H]32 | > 40 | > 40 | > 40 | > 40 | > 40 | 
